Measurements as given in ChEMBL document CHEMBL4680130, “Substituted 4-phenylthiazoles: Development of potent and selective A, A and dual A/A adenosine receptor antagonists” (Eur J Med Chem, 2020).

Columns and labels:
Adenosine receptor A2b = target: T1, Adenosine receptor A2b (Homo sapiens, UniProt P29275); test: Displacement of [3H]PSB-603 from human adenosine receptor A2B expressed in CHO cell membranes incubated for 75 mins by radioligand competition assay; set-up: species or system Cell membrane
T1 sequence (P29275 whole entry): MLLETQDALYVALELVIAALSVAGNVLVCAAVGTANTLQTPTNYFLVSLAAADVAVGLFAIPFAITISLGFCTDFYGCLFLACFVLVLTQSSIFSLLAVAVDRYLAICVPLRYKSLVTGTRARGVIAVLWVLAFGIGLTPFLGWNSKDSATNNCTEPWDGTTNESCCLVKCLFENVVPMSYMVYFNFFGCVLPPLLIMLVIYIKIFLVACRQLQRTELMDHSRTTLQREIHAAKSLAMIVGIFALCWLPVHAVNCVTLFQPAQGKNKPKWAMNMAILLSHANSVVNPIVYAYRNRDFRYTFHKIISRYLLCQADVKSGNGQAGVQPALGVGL

Adenosine receptor A1 [1] = target: T2, Adenosine receptor A1 (Rattus norvegicus, UniProt P25099); test: Displacement of [3H]DPCPX from rat brain cortical membrane A1AR in absence of GTP by scintillation counting analysis; format: cell membranes, Cortex, Cell membrane
T2 sequence (P25099 whole entry): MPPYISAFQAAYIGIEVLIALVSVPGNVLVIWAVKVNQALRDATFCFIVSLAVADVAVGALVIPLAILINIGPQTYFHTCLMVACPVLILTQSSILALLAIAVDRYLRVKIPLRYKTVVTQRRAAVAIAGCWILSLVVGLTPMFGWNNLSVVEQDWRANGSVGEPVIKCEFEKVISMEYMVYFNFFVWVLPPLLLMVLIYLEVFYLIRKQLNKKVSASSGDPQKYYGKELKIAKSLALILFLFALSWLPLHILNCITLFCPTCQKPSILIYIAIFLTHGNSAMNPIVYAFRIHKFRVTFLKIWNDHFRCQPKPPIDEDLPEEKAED

Adenosine receptor A2a [2] = target: T3, Adenosine receptor A2a (Homo sapiens, UniProt P29274); test: Displacement of [3H]MSX2 from human adenosine receptor A2A expressed in HEK293 cell membranes incubated for 30 mins by radioligand competition assay; set-up: species or system Cell membrane
Adenosine receptor A1 [3] = target: T2, Adenosine receptor A1; test: Displacement of [3H]DPCPX from rat brain cortical membrane A1AR in presence of 100 uM of GTP by scintillation counting analysis; format: cell membranes, Cortex, Cell membrane
Adenosine receptor A3 = target: T4, Adenosine receptor A3 (Rattus norvegicus, UniProt P28647); test: Displacement of [3H]NECA from rat adenosine receptor A3 expressed in CHO cell membranes incubated for 60 mins by radioligand competition assay; set-up: species or system Cell membrane
T4 sequence (P28647 whole entry): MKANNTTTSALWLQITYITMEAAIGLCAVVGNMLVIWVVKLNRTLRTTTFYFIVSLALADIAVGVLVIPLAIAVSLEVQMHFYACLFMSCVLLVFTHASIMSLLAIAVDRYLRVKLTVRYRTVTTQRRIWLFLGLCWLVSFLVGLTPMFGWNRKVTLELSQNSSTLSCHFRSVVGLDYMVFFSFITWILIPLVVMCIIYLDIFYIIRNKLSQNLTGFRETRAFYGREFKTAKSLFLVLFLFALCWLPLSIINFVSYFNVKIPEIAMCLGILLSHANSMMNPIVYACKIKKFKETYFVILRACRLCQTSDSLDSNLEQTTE

Adenosine receptor A2a [4] = target: Adenosine receptor A2a (Rattus norvegicus, UniProt P30543); test: Displacement of [3H]MSX2 from adenosine receptor A2A in rat brain striatum membranes incubated for 30 mins by radioligand competition assay; format: cell membranes, Cell membrane
Adenosine receptor A2a [5] = target: T3, Adenosine receptor A2a; test: Displacement of [3H]MSX2 from human adenosine receptor A2A expressed in HEK293 cell membranes at 0.1 uM incubated for 30 mins by radioligand competition assay relative to control; conditions: Cell membrane, in the assay text read “at 1 uM” for “at 0.1 uM”
Method in brief: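 A2A binding, [3H]MSX-2 1.0 nM. Membranes: rat brain striatum, or HEK293 cells expressing human A2A. Adenosine deaminase preincubation 20 min, then 30 min at rt in 50 mM Tris-HCl pH 7.4 with 2.5% DMSO. Nonspecific binding defined by 50 µM NECA. GF/B filtration, scintillation counting. Single-concentration percent inhibition, ≥3 experiments in duplicate or triplicate.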

Adenosine receptor A1 [6] = target: T2, Adenosine receptor A1; test: Displacement of [3H]CCPA from rat adenosine receptor A1 by radioligand competition assay
Method in brief: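 A1 competition binding with [3H]CCPA, 0.5 nM. Membranes: CHO cells expressing human A1, or rat brain cortex. Membranes preincubated 20 min with adenosine deaminase (2 U/mL per mg protein). Incubation 90 min at rt in 50 mM Tris-HCl pH 7.4 with 2.5% final DMSO. Nonspecific binding defined by 10 µM 2-chloroadenosine. GF/B filtration, scintillation counting.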

T3 sequence (P29274 whole entry): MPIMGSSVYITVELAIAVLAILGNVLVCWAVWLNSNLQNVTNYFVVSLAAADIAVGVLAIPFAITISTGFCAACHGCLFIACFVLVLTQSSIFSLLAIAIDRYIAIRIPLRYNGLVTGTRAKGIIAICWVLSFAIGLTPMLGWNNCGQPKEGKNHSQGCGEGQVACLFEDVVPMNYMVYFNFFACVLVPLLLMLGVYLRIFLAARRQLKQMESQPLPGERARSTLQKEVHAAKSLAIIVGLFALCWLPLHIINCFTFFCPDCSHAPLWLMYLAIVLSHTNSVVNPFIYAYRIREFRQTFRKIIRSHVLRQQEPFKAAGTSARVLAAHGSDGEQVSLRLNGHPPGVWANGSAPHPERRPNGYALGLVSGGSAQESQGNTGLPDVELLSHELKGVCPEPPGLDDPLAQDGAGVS
Chain of Adenosine receptor A2a (Rattus norvegicus, UniProt P30543) (P30543 whole entry): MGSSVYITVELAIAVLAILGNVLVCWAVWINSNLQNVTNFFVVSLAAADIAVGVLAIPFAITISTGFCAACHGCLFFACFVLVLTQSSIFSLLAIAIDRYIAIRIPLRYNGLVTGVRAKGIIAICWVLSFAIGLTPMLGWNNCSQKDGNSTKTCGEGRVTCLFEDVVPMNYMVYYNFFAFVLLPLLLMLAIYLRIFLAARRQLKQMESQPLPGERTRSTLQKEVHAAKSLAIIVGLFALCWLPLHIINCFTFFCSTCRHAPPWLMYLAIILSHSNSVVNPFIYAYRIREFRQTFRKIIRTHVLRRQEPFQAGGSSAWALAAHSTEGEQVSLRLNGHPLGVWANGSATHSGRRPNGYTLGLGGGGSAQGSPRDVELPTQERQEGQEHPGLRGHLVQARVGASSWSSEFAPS

Ki (Adenosine receptor A2b): > 100 nM | IC50 (Adenosine receptor A1 [1]): 0.0756 nM | Ki (Adenosine receptor A2a [2]): > 1000 nM | IC50 (Adenosine receptor A1 [3]): 0.0763 nM | Ki (Adenosine receptor A3): > 10000 nM | Ki (Adenosine receptor A2a [4]): > 1000 nM | inhibition (Adenosine receptor A2a [5]): 28% | Ki (Adenosine receptor A1 [6]): 0.529 nM
Structure (SMILES): COc1ccc(C(=O)Nc2nc(-c3ccccc3)c(C(=O)c3ccc(C)cc3)s2)cc1
